From PubChem
T cruzi repl = blocks replication of Trypanosoma cruzi; actives 1.4% (n = 300,000); T. cruzi beta-gal in NIH3T3, luminescence, 90 h; inhibition, % (test concentration not listed); AID 1885;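 active means mean inhibition across valid replicates above about 55%, limit read from the data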;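 further: signal also drops with host cell toxicity which is not excluded here; 0% = plate median of DMSO wells and 100% = zero luminescence signal; higher percent means less beta-gal luminescence so fewer parasites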
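compound dosing = single 50 nL compound addition per well in DMSO | material = NIH/3T3 host cells with β-galactosidase reporter T. cruzi | input = 5,000 host fibroblasts per well | timing = ≥90 h infection period, 3 h prior cell attachment | read-out basis = percent inhibition of parasite-derived β-gal signal | detection = GalScreen β-gal luminescence, detergent lysis, 60 min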
CTSL1 counter = blocks F. hepatica cathepsin L1 in PFM18AAP counter-screen; recombinant F. hepatica cathepsin L1, Z-Leu-Arg-MCA fluorescence; actives 0.49% (n = 300,000); inhibition, % at 5.96 µM;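 active means inhibition above the mean of all tested compounds plus 3 SD, set per screening campaign, cut at about 17% in these data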;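 further: 0% = plate median of test compound wells and 100% = 1 µM Z-Phe-Ala-diazomethylketone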
PP5 primary = blocks human protein phosphatase 5 activity | P53041 | purified PP5c, OMFP substrate fluorescence | inhibition, % at 6.7 µM | actives 0.18% (n = 320,000) | AID 1987;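 active means inhibition above the campaign's mean inhibition across all tested compounds plus 3 SD, cut at about 9.5% in these data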;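 further: 0% = DMSO only and 100% = 100 µM cantharidin control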
Cardio protect = protects H9c2 cardiomyocytes from peroxide injury. H2O2 injury protection, ATPLite, 2 h. protection from H2O2 cell death, % at 20 µM. AID 588492. actives 0.63% (n = 360,000);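 active means compounds giving at least 50% protection of heart cells from peroxide-induced death in the single-dose screen, raw or plate-pattern-corrected value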;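 further: 0% = DMSO wells with peroxide and 100% = DMSO wells without peroxide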
pCIP destab = p/CIP protein destabilization; Q05BA5; F442A p/CIP-EGFP cells, EGFP fluorescence, 16 h; actives 0.01% (n = 290,000); decrease of EGFP signal, % at 10 µM;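 active means EGFP signal decrease of at least 30% at 10 µM or well 3 SD below plate mean, unless failing retest; inactive means the rest, including hits failing retest or dose response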
GASC-1 inh = human JMJD2C demethylase inhibition | AID 2099 | Q9H3R0 | inhibition, % at 2.35 µM | actives 0.069% (n = 330,000) | GST-JMJD2C(1-420) H3K9me3 demethylation, DELFIA europium;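 active means more than half of a compound's replicate wells show inhibition beyond 50%, single wells judged on their own value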;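 further: signal counts dimethyl H3K9 product captured on neutravidin plate; 0% = median of DMSO wells and 100% = 0.3 times that DMSO median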
Starred values were filed as active, the others as inactive; . = no result shown. An excerpt weighted towards active compounds, which were near 2.4% of everything screened.

SMILES	T cruzi repl	CTSL1 counter	PP5 primary	Cardio protect	pCIP destab	GASC-1 inh
Cc1cc(OCC(=O)NNC(=S)NCC2CCCO2)cc(C)c1Cl (configuration not stated)	3.4	5.0	3.4	1.1	-6.3	-2.1
CCOc1ccc(OCC(O)CNC2CCN(Cc3ccccc3)CC2)cc1 (configuration not stated)	56.6*	-3.1	1.1	8.3	-16.7	15.0
Cc1ccc(-n2cc(CNCCCn3ccnc3C)c(-c3ccc(F)cc3)n2)cc1	84.2*	-4.3	-1.1	-18.5	2.2	-11.6
CC(=O)N1CCc2[nH]c3ccc(C)cc3c2C1	-7.4	51.2*	5.8	1.2	11.5	2.0
CN(C(=O)c1cc([N+](=O)[O-])ccc1N1CCCC1)C1CCCCC1	3.6	22.3*	-1.1	-2.9	-41.3	6.9
CCC(C)N(C(=O)COC(=O)CCc1c[nH]c2ccccc12)C1CCS(=O)(=O)C1 (configuration not stated)	-16.6	-5.1	-0.5	-8.3	16.4	-3.5
O=C(Cc1cn(Cc2cccc(Cl)c2)c2ccccc12)N1CCCCCC1	58.9*	-1.4	0.9	-7.4	-3.8	-5.2
Cc1ccc(C(=O)OCC(=O)Nc2cccc(S(=O)(=O)N3CCCCC3)c2)s1	.	.	.	-16.9	.	.
C#CCN(C[C@H]1[C@H](OC(=O)NCc2ccccc2F)[C@H](OC(=O)NCc2ccccc2F)C[C@@H](C(=O)OC)[C@H]1C(=O)OC)S(=O)(=O)c1ccc(C)cc1	.	.	.	1.4	.	.
COC(=O)c1ccc(-c2ccco2)n1Cc1nc(-c2ccc(OC)c(OC)c2)oc1C	50.1	19.4*	2.3	-14.6	-4.3	0.1
CCN1/C(=C/C(C)=C/c2sc3ccccc3[n+]2CC)Sc2ccccc21	45.3	-0.4	10.3*	-29.5	-5.4	-2.1
COc1ccccc1NC1=C(Cl)C(=O)N(c2ccccc2)C1=O	0.4	0.5	3.7	3.0	-0.8	-0.5
Cc1ccnc(NC(=O)c2cc([N+](=O)[O-])cc([N+](=O)[O-])c2)c1	60.3*	-2.5	-3.3	1.1	-1.0	1.1
COc1ccc2cc3cc(C(=O)Nc4ccc5c(c4)OCCO5)oc3nc2c1	21.0	5.1	-0.4	-1.8	-12.7	9.3
COc1cc(C(=O)c2cc3c(cc2C)OCO3)cc(OC)c1OC	.	.	.	-2.1	.	.
COc1ccc(NC(=O)Cc2c(C)n(C(=O)c3ccc(Cl)cc3)c3ccc(OC)cc23)cc1	43.7	4.1	6.5	-15.5	-4.5	-2.3
CCN(CC)CCCNc1nc2cc(OC)c(OC)cc2c2nc(-c3ccccc3)nn12	61.0*	-3.3	3.6	-2.0	-4.1	-9.7
